Source: PubChem BioAssay
XBP1 UPR activ: adaptive UPR (XBP1) activation | 330,000 compounds, 0.33% hits | AID 463104 | activation, % at 20 µM | CHO-XBP1 luciferase reporter, IRE1-XBP1 UPR activation, luminescence; percent of tunicamycin response, DMSO as zero;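 active = versus positive control, 20 µM dose yields 30% or more activation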;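 also: 100% = tunicamycin at 10 µg/mL and 0% = DMSO only wells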
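assay system = CHO-XBP1 luciferase reporter cells | amount = 1000 cells/well | buffer or medium = F12 plus 10% FBS | compound dosing = single point, 20 µM final compound, 1% DMSO | incubation = 16-18 h cell attachment at 37 °C, then 6 h compound exposure | detection = Steady-Glo luminescence read | controls = tunicamycin 10 µg/mL and vehicle-only wells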
B2AR ag: activates human beta-2 adrenergic receptor causing internalization | P07550 | Am2.2-beta2AR cells, FAP receptor internalization, flow cytometry | response, % (no concentration beside the values) | 340,000 compounds, 0.43% hits | AID 504454;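 active = response above a set limit, near 3 SD of response in nonfluorescent compounds, cut at about 42% in these data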
Target sequence (P07550 whole entry, looked up): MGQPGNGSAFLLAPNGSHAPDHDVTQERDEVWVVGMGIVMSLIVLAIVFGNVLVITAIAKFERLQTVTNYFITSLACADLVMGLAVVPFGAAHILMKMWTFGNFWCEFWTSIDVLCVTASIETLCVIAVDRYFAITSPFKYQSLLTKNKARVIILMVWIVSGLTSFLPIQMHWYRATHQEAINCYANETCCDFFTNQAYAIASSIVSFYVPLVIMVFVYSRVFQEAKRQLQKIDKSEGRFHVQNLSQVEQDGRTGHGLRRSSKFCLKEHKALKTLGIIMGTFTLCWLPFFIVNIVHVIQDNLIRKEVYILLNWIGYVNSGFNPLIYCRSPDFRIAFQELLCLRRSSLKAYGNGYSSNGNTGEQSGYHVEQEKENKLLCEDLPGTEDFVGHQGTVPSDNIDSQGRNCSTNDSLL
Dynein cargo inh: blocks dynein driven cargo transport along microtubules; 3617.4 mouse cells, GR-EGFP nuclear translocation imaging; test concentration mostly 20 µM; stimulated with dexamethasone, 1 µM; stronger effect = lower value; AID 1381; z-score, hits read low; 220,000 compounds, 0.47% hits;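 active = plate z-score of nuclear minus cytoplasmic receptor signal below a set negative limit, without overly bright fluorescence or cell loss, cut at about -3.5 in these data, passing the limit was not always enough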;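 also: z-score of nuclear minus cytoplasmic ring GR-EGFP intensity difference per well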
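Buffer or medium: Induction medium lacking tetracycline, stripped serum | Also added: Dexamethasone agonist, 1.0 µM final, for 30 min | Timing: 48 h induction, 1 h compound, 30 min dex at 37 °C | Detection: Formaldehyde fixation, Hoechst nuclear stain, 10x automated fluorescence imaging | Measure: Nuclear versus cytoplasmic GR-EGFP signal, averaged per well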
pCIP destab: p/CIP protein destabilization | AID 1984 | F442A p/CIP-EGFP cells, EGFP fluorescence, 16 h | 290,000 compounds, 0.01% hits | Q05BA5 | decrease of EGFP signal, % at 10 µM;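 active = EGFP signal decrease of at least 30% at 10 µM or well 3 SD below plate mean, unless failing retest; inactive = the rest, including hits failing retest or dose response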
CHOP inh: CHOP inhibition in unfolded protein response. CHO-K1 CHOP-promoter luciferase, tunicamycin-induced, 15-18 h. 220,000 compounds, 3.8% hits. AID 2732. inhibition, % at 10 µM;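 active = compounds that reduced the stress-induced luciferase reporter signal by more than about 70% of percent inhibition, limit read from the data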;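 also: 0% = tunicamycin plus vehicle and 100% = wells without tunicamycin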
CHOP UPR activ: activators of apoptotic arm of unfolded protein response (CHOP) | CHO-CHOP luciferase reporter, UPR activation, luminescence; percent of tunicamycin response over DMSO baseline | activation, % at 10 µM | 330,000 compounds, 0.34% hits;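 active = at 10 µM dose, activation of 40% or more, normalized to positive control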;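 also: 100% = tunicamycin at 10 µg/mL and 0% = DMSO alone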
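Dosing – one dose, 10 µM in 0.5% DMSO · System – CHO-CHOP cells, stable luciferase reporter of PERK-eIF2a-CHOP signalling · Input – 500 cells/well · Control set – tunicamycin 10 µg/mL final as positive, DMSO-only wells as negative · Timing – 6 h compound treatment, 37 °C · Measure – % activation vs tunicamycin · Technique – luminescence read with Steady-Glo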
Numbers without * were called inactive. Only a selection was taken, and hits are over-represented in it overall.

For CCOC(=O)c1cc2c(ccn2C)n1Cc1ccccc1Cl the results were XBP1 UPR activ 4, B2AR ag 2, Dynein cargo inh 0.27, pCIP destab 4, CHOP inh 2 and CHOP UPR activ 2.
For O=C(Cc1ccccc1)NCc1ccc(-n2cccc2)cc1 the results were XBP1 UPR activ 4, B2AR ag -1, Dynein cargo inh 0.33, pCIP destab -43, CHOP inh -23 and CHOP UPR activ 1.
For COc1ccc(CN2C(=O)C(CC(C)C)Nc3ncnc(N4CCOCC4)c32)cc1 (stereo unspecified) the results were XBP1 UPR activ -1, B2AR ag -3 and CHOP UPR activ 3.
For Cc1cccn2cc(-c3ccc(S(=O)(=O)N4CCOCC4)cc3)nc12 the results were XBP1 UPR activ 1, B2AR ag 2, Dynein cargo inh 1.4, pCIP destab -6, CHOP inh 71* and CHOP UPR activ -1.
`Cc1ccccc1CCN1CCCC(CN(C)C(=O)C(=O)c2ccco2)C1` (stereo unspecified) gave XBP1 UPR activ -1, B2AR ag 0, pCIP destab -2 and CHOP UPR activ 1.
`O=C(CO/N=C/c1ccc(Cl)cc1Cl)NNC(=O)c1cccc(Cl)c1` gave XBP1 UPR activ -1, B2AR ag -1, Dynein cargo inh -0.18, pCIP destab -8, CHOP inh 74* and CHOP UPR activ 2.
`S=C(NCCSCc1ccc(Cl)c(Cl)c1)Nc1ccccc1` gave XBP1 UPR activ -1, B2AR ag 47*, Dynein cargo inh 1.7 and CHOP UPR activ 0.
C#CCOCCOCCOCCNc1nc(N2CCN(C(=O)CCCCCCCCCCNC(=O)[C@H](CCCCN)n3cc(CCO)nn3)CC2)nc(N2CCN(C(=O)CCCCCCCCCCNC(=O)[C@@H]([C@H](C)O)n3cc(C)nn3)CC2)n1 was read as XBP1 UPR activ 1, B2AR ag 87* and CHOP UPR activ 1.
For CC(Oc1cccnc1[N+](=O)[O-])C(=O)Nc1cccc(Cl)c1 (stereo unspecified) the results were XBP1 UPR activ -1, B2AR ag 2 and CHOP UPR activ 2.
`CCc1ccn2cc(-c3cc(-c4ccccc4)no3)nc2c1` gave XBP1 UPR activ -9, B2AR ag 5, Dynein cargo inh -1.1, pCIP destab -6, CHOP inh 77* and CHOP UPR activ -9.
`COc1ccccc1Nc1nc(-c2c(C)[nH]c3ccccc23)cs1` gave B2AR ag -1, Dynein cargo inh -0.62, pCIP destab -9 and CHOP inh 45.
`CC1=CSC2=NC(=O)/C(=C\c3cccn3-c3ccc([N+](=O)[O-])cc3)C(=N)N12` gave XBP1 UPR activ 4, B2AR ag -5, Dynein cargo inh 0.13, pCIP destab -16, CHOP inh 87* and CHOP UPR activ -2.
`O=C(CN1CCN(c2ccccc2)CC1)Nc1cccc(C(F)(F)F)c1` gave XBP1 UPR activ 0, B2AR ag 5, Dynein cargo inh 1.7, pCIP destab -9, CHOP inh 79* and CHOP UPR activ -2.
For O=C(Cn1c2ccccc2c(=O)c2ccccc21)Nc1cccc(F)c1 the results were XBP1 UPR activ 2, B2AR ag 2, Dynein cargo inh 1.1, pCIP destab 2, CHOP inh 77* and CHOP UPR activ 0.
Screening CC(=NNC(=O)c1ccncc1)c1cccc(Br)c1 returned B2AR ag -4.
For Cc1ccc(NCc2nnc(SCC(=O)N3CCCc4ccccc43)o2)c(C)c1 the results were XBP1 UPR activ 2, B2AR ag -2, Dynein cargo inh 0.53, pCIP destab 10, CHOP inh 75* and CHOP UPR activ -1.
